Assay results gathered from unrelated publications.
Lines come from different studies, so protocols differ.
Cell line: Vero
Observed: cell growth or viability

With `Brc1cccc(NCc2ccc(Oc3ccccn3)cc2)c1` the CC50 was > 300 µM (MTT; 72 h).
With `CC(C(=O)O)N1c2nc(-c3ccc(Cl)cc3)c(C#N)c(=O)n2NC1c1ccccc1O` (stereo not drawn) the CC50 was 500 µg/mL (MTT; 72 h).
With `Fc1ccccc1NCc1ccc(Oc2ccccn2)cc1` the CC50 was > 300 µM (MTT; 72 h).
`Cc1cn([C@H]2C[C@H](N=[N+]=[N-])[C@@H](CO)O2)c(=O)[nH]c1=O` has a CC50 of 51 µM.
For `COC(=O)N[C@H](C(=O)N1CCC[C@H]1c1nc(-c2ccc(-c3ccc(-c4c[nH]c([C@@H]5CCCN5C(=O)[C@@H](NC(=O)OC)C(C)C)n4)cc3)cc2)c[nH]1)C(C)C`, the CC50 was 26 µM.
For `CC(=O)C1=C(C)N2NC(C)(c3ccccc3O)N(C(Cc3c[nH]c4ccccc34)C(=O)O)C2=NC1c1ccc(Cl)cc1` (stereo not drawn), the CC50 was 500 µg/mL (MTT; 72 h).
With `COC(=O)N[C@H](C(=O)N1C[C@H](N=[N+]=[N-])C[C@H]1c1ncc(-c2ccc(-c3ccc(-c4cnc([C@@H]5C[C@@H](N=[N+]=[N-])CN5C(=O)[C@@H](NC(=O)OC)C(C)C)[nH]4)cc3)cc2)[nH]1)C(C)C` the CC50 was > 100 µM.
With `Cc1ccc(NCc2ccc(Oc3ccccn3)cc2)cc1` the CC50 was > 300 µM (MTT; 72 h).
For `O=C(Nc1ccc(Br)c(C(F)(F)F)c1)c1ccccc1O`, the CC50 was < 5 µg/mL (MTT; 72 h).
With `COc1ccc(NCc2ccc(Oc3ccccn3)cc2)cc1` the CC50 was > 300 µM (MTT; 72 h).
`C[C@H]1COc2c(N3CCN(C)CC3)c(F)cc3c(=O)c(C(=O)O)cn1c23` gave a CC50 of > 100 µg/mL (MTT; 72 h).
`COc1cccc(NCc2ccc(Oc3ccccn3)cc2)c1` gave a CC50 of > 300 µM (MTT; 72 h).
The CC50 of `CCOC(=O)C1=C(C)N2NC(c3ccccc3O)N(C(Cc3c[nH]c4ccccc34)C(=O)O)C2=NC1c1ccc(Cl)cc1` (stereo not drawn) is reported as 250 µg/mL (MTT; 72 h).
With `O=C(Nc1ccc(F)c(Cl)c1)c1cc(Cl)ccc1O` the CC50 was < 5 µg/mL (MTT; 72 h).
`CC1(C)OB(CC2c3ccccc3C(=O)N2C2CCCCC2)OC1(C)C` (stereo not drawn) gave a CC50 of 175 µM.
The CC50 of `O=C(Nc1ccc(Cl)c(C(F)(F)F)c1)c1ccccc1O` is reported as < 10 µg/mL (MTT; 72 h).
`NC(=O)c1ncn([C@@H]2O[C@H](CO)[C@@H](O)[C@H]2O)n1` has a CC50 of > 200 µM (MTT; 72 h).
The CC50 of `O=C(Nc1ccc(Cl)c(C(F)(F)F)c1)c1cc(Cl)ccc1O` is reported as 5 µg/mL (MTT; 72 h).
With `c1ccc(NCc2ccc(Oc3ccccn3)cc2)cc1` the CC50 was > 300 µM (MTT; 72 h).
`O=C(Nc1ccc(Br)cc1)c1cc(Cl)ccc1O` has a CC50 of 10 µg/mL (MTT; 72 h).
`CN(C)N1C(=O)c2ccccc2C1CB1OC(C)(C)C(C)(C)O1` (stereo not drawn) gave a CC50 of 204 µM.
